{"source": "paper PMC9386786", "about": "(Cell metabolism, 2022)", "molecules": {"B1": {"name": "GDF15 protein: Growth differentiation factor 15, circulating secretory protein (protein, UniProt Q99988 195-308, looked up)", "Growth/differentiation factor …": "ARARNGDHCPLGPGRCCRLHTVRASLEDLGWADWVLSPREVQVTMCIGACPSQFRAANMHAQIKTSLHRLKPDTVPAPCCVPASYNPMVLIQKTDTGVSLQTYDDLLAKDCHCI"}}, "key": {"CNOT6L": {"target": "CNOT6L (Homo sapiens, UniProt Q96LI5)", "sequence (Q96LI5 158-555)": "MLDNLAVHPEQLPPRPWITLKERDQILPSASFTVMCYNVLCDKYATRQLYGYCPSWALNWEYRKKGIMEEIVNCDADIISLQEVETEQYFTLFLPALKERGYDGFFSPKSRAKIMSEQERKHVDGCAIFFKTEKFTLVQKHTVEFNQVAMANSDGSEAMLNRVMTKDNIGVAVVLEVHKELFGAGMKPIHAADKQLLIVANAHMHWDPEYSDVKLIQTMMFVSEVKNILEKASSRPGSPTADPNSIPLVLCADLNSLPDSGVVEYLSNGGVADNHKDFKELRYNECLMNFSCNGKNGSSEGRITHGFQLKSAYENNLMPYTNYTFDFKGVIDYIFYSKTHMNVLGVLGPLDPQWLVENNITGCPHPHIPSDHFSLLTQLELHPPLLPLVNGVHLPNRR", "experiment": "Gel-based deadenylase assay, CNOT6L", "assay_type": "biochemical"}, "[1]": {"test_system": "GDF15 and FGF21 mRNAs in Huh7 cells", "experiment": "Hepatokine mRNA and protein levels in Huh7 cells", "assay_type": "cell-based, human", "conditions": "for EC50: Homo sapiens"}, "[2]": {"test_system": "Gdf15 and Fgf21 mRNAs in primary hepatocytes", "experiment": "Hepatokine mRNA levels in mouse primary hepatocytes", "assay_type": "cell-based", "conditions": "for EC50: Mus musculus, Hepatocyte", "outline": "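Hepatocytes were isolated from 8-week-old male mice by portal vein perfusion and collagenase digestion, Percoll-purified, plated on collagen I, and cultured in William's E medium. Huh7 cells were grown in DMEM with 10% FBS. Cells were exposed to test compound at graded concentrations and for various times. mRNAs were quantified by RT-qPCR, normalized to Hprt (mouse) or GAPDH (human); n = 3 per group. EC50 was derived from the concentration–response curves.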"}, "WT mice [3]": {"test_system": "WT mice", "experiment": "Food intake and body weight after a single administration in mice", "assay_type": "in vivo, mouse", "conditions": "for ED50: Mus musculus, ip"}, "[4]": {"test_system": "translation of Gdf15 and Fgf21 mRNAs in liver", "experiment": "Polysome profiling of livers of treated mice", "assay_type": "in vivo, mouse"}, "[5]": {"test_system": "C57BL/6J WT mice kept on a high-fat diet", "experiment": "HFD-induced obese mouse model, treatment twice a week for 12 weeks", "assay_type": "in vivo", "outline": "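From 8 weeks of age, male and female C57BL/6J mice were fed high-fat diet for 12 weeks and given test compound (2 mg/kg) or vehicle ip twice weekly. Measurements included: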"}, "[6]": {"test_system": "3' UTRs of human GDF15 and FGF21 and mouse Gdf15 and Fgf21 mRNAs", "experiment": "3' UTR luciferase assay in Huh7 cells", "assay_type": "cell-based", "outline": "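Human GDF15/FGF21 3′UTRs (amplified from Huh7 cDNA) and mouse Gdf15/Fgf21 3′UTRs (from WT mouse liver cDNA) were cloned downstream of the firefly luciferase coding region. These plasmids (50–100 ng) were lipofected into Huh7 cells together with a Renilla luciferase (TK) control. Firefly and Renilla activities were measured by dual-luciferase assay, and firefly signal was normalized to Renilla to correct for transfection efficiency.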"}, "WT mice [7]": {"test_system": "WT mice", "assay_type": "in vivo, mouse", "conditions": "single administration"}, "[8]": {"test_system": "GDF15 and FGF21 mRNAs in primary hepatocytes and Huh7 cells", "experiment": "mRNA stability assay with actinomycin D", "assay_type": "cell-based", "conditions": "with actinomycin D 5 μg/mL; iD1 5 μM", "outline": "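Mouse primary hepatocytes and Huh7 cells were treated with actinomycin D (5 μg/mL) plus DMSO vehicle or test compound (5 μM in hepatocytes) for a time course. Before actinomycin D, Huh7 cells were pretreated with Wy-14643 (200 μM, 6 h) to induce FGF21 mRNA. Transcripts were measured by RT-qPCR, normalized to Hprt or GAPDH, and expressed as percent of the initial level. Half-lives were fitted by first-order decay; n = 3.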"}, "CNOT7": {"target": "CNOT7 (Homo sapiens, UniProt Q9UIV1)", "sequence (Q9UIV1 whole entry, the tested form may be a part)": "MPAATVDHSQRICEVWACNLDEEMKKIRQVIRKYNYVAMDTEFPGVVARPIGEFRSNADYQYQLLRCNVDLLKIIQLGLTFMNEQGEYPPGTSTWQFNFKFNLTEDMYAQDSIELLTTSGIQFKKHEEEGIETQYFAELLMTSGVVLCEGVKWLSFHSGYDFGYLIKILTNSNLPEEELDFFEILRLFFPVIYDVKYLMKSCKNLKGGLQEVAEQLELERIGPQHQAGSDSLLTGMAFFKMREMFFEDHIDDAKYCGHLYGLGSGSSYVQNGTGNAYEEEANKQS", "experiment": "Gel-based deadenylase assay, CNOT7", "assay_type": "biochemical", "outline": "(§1)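 Enzymes were expressed in and purified from E. coli BL21: the human CNOT6 catalytic domain (aa 153–557) and full-length human CNOT7 and CNOT8. Each enzyme (2.5 μM final) was preincubated with inhibitor at the indicated concentrations for 1 h at 37 °C. 5′-FITC-labelled poly(A)20 RNA (50 nM final) was then added for 1.5 h at 37 °C, and deadenylation was resolved on gel.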"}, "CNOT6": {"target": "CNOT6 (Homo sapiens, UniProt Q9ULM6)", "sequence (Q9ULM6 153-557)": "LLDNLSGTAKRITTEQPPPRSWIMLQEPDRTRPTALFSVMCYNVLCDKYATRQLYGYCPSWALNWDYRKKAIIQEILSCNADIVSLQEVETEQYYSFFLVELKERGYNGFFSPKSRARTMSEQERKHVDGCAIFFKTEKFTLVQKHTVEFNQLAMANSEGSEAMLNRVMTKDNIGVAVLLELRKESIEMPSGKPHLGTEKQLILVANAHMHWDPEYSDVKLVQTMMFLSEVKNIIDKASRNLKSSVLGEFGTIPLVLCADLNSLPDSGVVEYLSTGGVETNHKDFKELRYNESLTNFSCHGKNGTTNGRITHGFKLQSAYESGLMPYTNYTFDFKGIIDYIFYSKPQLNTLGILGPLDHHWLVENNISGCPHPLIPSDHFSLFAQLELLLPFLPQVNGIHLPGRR", "experiment": "Gel-based deadenylase assay, CNOT6", "assay_type": "biochemical", "conditions": "compared to CNOT6L", "outline": "as §1"}, "CNOT8": {"target": "CNOT8 (Homo sapiens, UniProt Q9UFF9)", "sequence (Q9UFF9 whole entry)": "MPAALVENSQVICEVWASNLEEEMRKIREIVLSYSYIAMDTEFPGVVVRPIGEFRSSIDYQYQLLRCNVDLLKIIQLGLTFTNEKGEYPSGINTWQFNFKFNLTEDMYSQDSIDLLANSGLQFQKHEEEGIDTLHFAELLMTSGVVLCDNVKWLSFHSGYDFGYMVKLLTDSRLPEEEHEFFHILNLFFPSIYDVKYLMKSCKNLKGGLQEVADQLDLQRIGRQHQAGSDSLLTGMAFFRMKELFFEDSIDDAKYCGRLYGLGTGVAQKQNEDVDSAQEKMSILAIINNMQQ", "experiment": "Gel-based deadenylase assay, CNOT8", "assay_type": "biochemical", "outline": "as §1"}, "[9]": {"test_system": "promoter activity of GDF15 and FGF21 genes", "experiment": "Promoter luciferase reporter assay in Huh7 cells", "assay_type": "cell-based, human", "outline": "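Human GDF15 or FGF21 promoters were PCR-amplified from Huh7 genomic DNA and placed upstream of firefly luciferase; a promoter-less construct served as control. Constructs (50–100 ng) were lipofected into Huh7 cells with a Renilla luciferase (TK) control, and cells were treated with vehicle or test compound. Firefly activity was read by dual-luciferase assay and normalized to Renilla.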"}, "[10]": {"test_system": "neurons in NTS, AP and PVN", "experiment": "c-Fos immunofluorescence in the brain", "assay_type": "in vivo, mouse"}, "WT mice [11]": {"test_system": "WT mice", "experiment": "Oxygen consumption and RER", "assay_type": "in vivo, mouse", "outline": "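WT mice received a single ip injection of vehicle or test compound (2 mg/kg). They were then housed singly on a 12 h light/dark cycle, either fed or food-deprived. VO2 and VCO2 were recorded at 25 °C by indirect calorimetry, and dark- and light-cycle averages were taken. VO2 was expressed per kg body weight per hour, and RER was calculated as VCO2/VO2.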"}, "[12]": {"test_system": "hepatic Gdf15 and Fgf21 mRNAs, serum GDF15 and FGF21", "experiment": "Hepatokine levels after intraperitoneal administration in WT C57BL/6J mice", "assay_type": "in vivo, mouse", "outline": "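WT mice received test compound ip at 2 mg/kg. For fasting/refeeding, mice were fed, fasted 24 h, or refed 2 h after a 24 h fast, and were injected 3 h before dissection. For exercise, mice ran to exhaustion on a 10°-sloped shock treadmill and were sampled before, immediately after, or 3 h after running, with food and water available. Poly(I:C) was given ip at 10 mg/kg. Hepatic mRNA was measured by RT-qPCR (Hprt-normalized) and serum GDF15/FGF21 by ELISA.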"}, "[13]": {"conditions": "ref Xiong et al., 2017; cited from earlier work"}, "[14]": {"conditions": "male and female mice, IP twice a week"}}, "note": "Read-outs that look alike come from different tables or passages of the source.", "data": [{"molecule": "Nc1ncnc2c1ncn2[C@@H]1O[C@H](COP(=O)(O)O)[C@@H](O)[C@H]1O", "note": "[AMP]", "values": [{"measurement": "IC50", "setting": "CNOT6L", "result": 76.3, "unit": "µM"}]}, {"molecule": "Cc1cccc(Nc2cc(Cl)nc(SCC(=O)O)n2)c1C", "note": "[WY-14643, reference compound]", "values": [{"measurement": "FGF21 mRNA in Huh7 cells", "setting": "[1]; 200 μM, 6 h", "result": "increased"}]}, {"molecule": "CC(C)=CCC(O)C1=CC(=O)c2c(O)ccc(O)c2C1=O", "note": "(stereo not drawn) [iD1]", "values": [{"measurement": "EC50", "setting": "[2]; read-out: EC50 for Fgf21 mRNA", "result": 2080, "unit": "nM"}, {"measurement": "EC50", "setting": "[2]; read-out: EC50 for Gdf15 mRNA", "result": 1110, "unit": "nM"}, {"measurement": "levels of hepatokine mRNAs (GDF15, FGF21, INHBE, ADM, ADAMTS1, HBEGF)", "setting": "[2]; mouse primary hepatocytes and Huh7 cells, dose- and time-dependent", "result": "increased"}, {"measurement": "effects on food intake, body weight, serum triglycerides, ketone bodies, hepatic Gdf15 and Fgf21 mRNAs in Cnot6l−/− mice", "setting": "WT mice [3]; Cnot6l whole-body KO mice", "result": "did not induce significant effects"}, {"measurement": "ED50", "setting": "WT mice [3]; read-out: EC50 for body weight", "result": 1.23, "unit": "mg/kg"}, {"measurement": "ED50", "setting": "WT mice [3]; read-out: EC50 for food intake", "result": 1.43, "unit": "mg/kg"}, {"measurement": "body weight", "setting": "WT mice [3]; single administration", "result": "significantly reduced"}, {"measurement": "global translation", "setting": "[4]", "result": "did not affect"}, {"measurement": "translational efficacy of Gdf15 and Fgf21 mRNAs", "setting": "[4]", "result": "not affected"}, {"measurement": "obesity-induced hyperlipidemia, hyperglycemia, and hyperinsulinemia", "setting": "[5]; HFD", "result": "ameliorated"}, {"measurement": "hepatic steatosis and lipid accumulation in adipose tissues", "setting": "[5]; HFD obese mice", "result": "reversed"}, {"measurement": "insulin sensitivity and glucose tolerance", "setting": "[5]; HFD, long-term treatment, ITT and GTT", "result": "improved"}, {"measurement": "HFD-induced gain of body weight", "setting": "[5]; [14]", "result": "dramatically decreased"}, {"measurement": "food intake on HFD", "setting": "[5]; [14]", "result": "suppressed"}, {"measurement": "decrease of luciferase activity by 3' UTRs of GDF15/FGF21 mRNAs", "setting": "[6]", "result": "reversed"}, {"measurement": "serum insulin levels", "setting": "WT mice [7]", "result": "decrease"}, {"measurement": "serum ketone body levels", "setting": "WT mice [7]", "result": "increasing"}, {"measurement": "serum triglycerides", "setting": "WT mice [7]", "result": "reduced"}, {"measurement": "degradation of GDF15 and FGF21 mRNAs", "setting": "[8]", "result": "potently suppressed degradation"}, {"measurement": "EC50", "setting": "[1]; Huh-7, read-out: EC50 for FGF21 mRNA", "result": 1610, "unit": "nM"}, {"measurement": "EC50", "setting": "[1]; Huh-7, read-out: EC50 for GDF15 mRNA", "result": 530, "unit": "nM"}, {"measurement": "GDF15 and FGF21 protein abundance", "setting": "[1]; Huh7 cells", "result": "increased"}, {"measurement": "effects of thapsigargin and WY-14643 on GDF15 and FGF21 mRNA levels", "setting": "[1]; combination, Huh7 cells, 6 h", "result": "potentiated"}, {"measurement": "inhibition of CNOT7", "setting": "CNOT7", "result": "did not inhibit"}, {"measurement": "inhibition of CNOT6", "setting": "CNOT6", "result": "modestly inhibited"}, {"measurement": "inhibition of CNOT8", "setting": "CNOT8", "result": "did not inhibit"}, {"measurement": "promoter activity of GDF15 and FGF21 genes", "setting": "[9]", "result": "did not alter"}, {"measurement": "c-Fos staining within NTS and AP", "setting": "[10]; 3 h after administration", "result": "robust c-Fos staining"}, {"measurement": "c-Fos staining within PVN in the hypothalamus", "setting": "[10]; after administration", "result": "Robust c-Fos staining"}, {"measurement": "oxygen consumption", "setting": "WT mice [11]; fasted condition, relative to Veh", "result": "consumed more oxygen"}, {"measurement": "respiratory exchange rate (RER)", "setting": "WT mice [11]; fed condition", "result": "significantly reduced"}, {"measurement": "levels of hepatic Gdf15 and Fgf21 mRNAs and serum GDF15 and FGF21 proteins", "setting": "[12]; 3 h after one-time IP injection, 2 mg/kg", "result": "significantly increased"}, {"measurement": "degradation of Gdf15 and Fgf21 mRNAs post-exercise", "setting": "[12]; 3 h post-exercise recovery period, liver", "result": "attenuated degradation"}, {"measurement": "Fgf21 mRNA suppression induced by refeeding", "setting": "[12]; liver, refed after 24 h fasting", "result": "attenuated"}]}, {"molecule": "C/C=C(/C)C(=O)O[C@H]1C(C)=C2[C@H]([C@@H]1OC(=O)CCCCCCC)[C@@](C)(OC(C)=O)C[C@H](OC(=O)CCC)[C@@]1(O)[C@H]2OC(=O)[C@@]1(C)O", "note": "[thapsigargin, reference compound]", "values": [{"measurement": "GDF15 mRNA in Huh7 cells", "setting": "[1]; 1 μM, 6 h", "result": "increased"}]}, {"molecule": "poly(I:C) [reference compound]", "values": [{"measurement": "hepatic Gdf15 mRNA", "setting": "[12]; IP 10 mg/kg", "result": "increased"}]}, {"molecule": "B1", "values": [{"measurement": "half-life of circulating protein", "setting": "[13]", "result": 3, "unit": "h"}]}]}
